High-throughput results deposited in PubChem by Johns Hopkins Ion Channel Center.
TRPC6 act – mouse TRPC6 channel activators, primary screen, cell-based, HEK293, membrane potential dye; Short transient receptor potential channel 6 (Mus musculus), Q61143; actives 0.13% (n = 310,000); B-score at 10 µM; AID 2550, 2010; HEK293-TRPC6 membrane potential dye fluorescence; active compounds read high;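 active = B-score of the integrated fluorescence ratio above library mean plus 3 SD, and starting fluorescence ratio within library mean plus 5 SD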;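 also: higher score means more depolarization so channel activation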
TRPC4 PAM – positive allosteric modulators of TRPC4, primary screen, cell-based, mouse TRPC4beta, HEK293 mu-opioid, Fluo-4 calcium | Short transient receptor potential channel 4 (Mus musculus), Q9QUQ5 | actives 0.42% (n = 310,000) | B-score at 10 µM | DAMGO EC20, Fluo-4 Ca2+ flux; active compounds read high | AID 2227, 2009;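 active = B-score of calcium response area above 5 SD of library B-scores, with initial fluorescence ratio within 5 SD of library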;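 also: B-score of integrated fluorescence ratio over time as area under calcium response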
Target sequence (Q9QUQ5 whole entry, looked up): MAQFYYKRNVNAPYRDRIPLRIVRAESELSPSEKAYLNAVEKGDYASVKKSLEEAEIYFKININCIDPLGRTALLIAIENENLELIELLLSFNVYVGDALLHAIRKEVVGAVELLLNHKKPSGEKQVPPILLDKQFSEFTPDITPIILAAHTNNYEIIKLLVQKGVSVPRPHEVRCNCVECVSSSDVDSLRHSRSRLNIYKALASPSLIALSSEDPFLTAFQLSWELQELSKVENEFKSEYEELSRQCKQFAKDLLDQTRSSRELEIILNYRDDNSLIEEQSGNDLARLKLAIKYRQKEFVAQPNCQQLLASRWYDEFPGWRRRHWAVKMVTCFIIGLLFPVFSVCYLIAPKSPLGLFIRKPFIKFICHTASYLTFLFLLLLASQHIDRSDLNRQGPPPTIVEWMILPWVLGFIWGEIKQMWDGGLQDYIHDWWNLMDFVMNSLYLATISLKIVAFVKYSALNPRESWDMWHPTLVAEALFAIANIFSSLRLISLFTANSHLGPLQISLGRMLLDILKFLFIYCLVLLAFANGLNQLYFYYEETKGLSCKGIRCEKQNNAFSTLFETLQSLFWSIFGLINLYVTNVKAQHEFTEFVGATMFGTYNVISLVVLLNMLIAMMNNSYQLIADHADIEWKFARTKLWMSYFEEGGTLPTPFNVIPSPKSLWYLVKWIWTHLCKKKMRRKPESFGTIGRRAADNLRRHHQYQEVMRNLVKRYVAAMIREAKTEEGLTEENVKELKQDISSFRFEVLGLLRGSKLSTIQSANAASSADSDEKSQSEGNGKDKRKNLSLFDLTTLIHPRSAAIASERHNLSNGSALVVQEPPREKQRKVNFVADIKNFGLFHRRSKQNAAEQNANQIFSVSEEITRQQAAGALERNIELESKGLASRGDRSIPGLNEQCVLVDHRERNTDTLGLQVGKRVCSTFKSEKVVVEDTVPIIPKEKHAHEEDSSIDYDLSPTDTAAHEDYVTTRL
TRPC6 inhibitor – mouse TRPC6 channel inhibitors, primary screen, cell-based, HEK293, membrane potential dye | ACh-evoked depolarization; active compounds read low | B-score at 10 µM | actives 1.1% (n = 310,000);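 active = B-score under library mean minus 3 SD, initial fluorescence not abnormally high, positive integrated signal ratio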;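 also: B-score derived from integrated fluorescence ratio over the kinetic read; more negative B-score means stronger inhibition of depolarization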
TRPC4 agonist – activators of mouse TRPC4 channel, primary screen, Fluo4 calcium, HEK293 TRPC4beta/mu-opioid cells; actives 0.49% (n = 310,000); Fluo4 calcium fluorescence; active compounds read high; B-score at 10 µM; AID 2237, 2010;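 active = B-score above 5 SD of library B-scores, and initial fluorescence ratio not above library mean plus 5 SD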;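 also: positive B-score marks a calcium rise read as TRPC4 activation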
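Assay system – TRPC4beta and mu-opioid receptor HEK293 stable cells · Measured by – Fluo4 fluorescence, kinetic · Schedule – dye loading 45 min room temperature, 110 s kinetic read · Read-out – B-scored integrated calcium fluorescence ratio · Controls – buffer and maximal DAMGO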
TRPC4 inh – inhibitors of mouse TRPC4 channel, primary screen, Fluo4 calcium, HEK293 TRPC4beta/mu-opioid cells; DAMGO-evoked Fluo4 calcium flux; active compounds read low; B-score at 10 µM; actives 0.39% (n = 300,000); AID 2247, 2010; Short transient receptor potential channel 4 (Mus musculus), Q9QUQ5;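 active = B-score over 3 SD under the library average, no early fluorescence shift, positive overall ratio signal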
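Material: HEK293 cells with stable TRPC4beta plus mu-opioid receptor expression; probe or stimulus: DAMGO in two steps, submaximal then maximal; technique: Fluo4 calcium fluorescence by kinetic imaging, 5 s 1 Hz baseline; measure: integrated fluorescence ratio relative to baseline, converted to per-well B score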
TRPC4 sel inh 2 – second selectivity test of TRPC6 inhibitors: effect on mouse TRPC4. actives 42% (n = 920). shares compounds with TRPC6 inhibitor. AID 2776. inhibition, % at 10 µM. HEK293 TRPC4/MOR, membrane potential dye fluorescence; channel activated by saturating DAMGO dose;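 active = compounds whose fluorescence signal differed from control wells by over 3 SD, either direction, in both duplicate plates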
TRPC4 spec – mouse TRPC4 modulation by TRPC6 hits, confirmation, selectivity assay for TRPC6 inhibitor project, cell-based, HEK293 TRPC4/mu-opioid, membrane potential dye; shares compounds with TRPC6 inhibitor; membrane potential fluorescence; activity change, negative = inhibition, % at 10 µM; actives 61% (n = 920); AID 2777, 2010;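 active = rise or fall in signal beyond 3 SD of buffer-only wells in both replicate plates, either sign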;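 also: integrated kinetic ratio of fluorescence range over baseline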
HEK293 MPD ctr 2-1 – nonspecific membrane potential effects, parental HEK293, confirmation, counter-screen for TRPC6 inhibitor project, cell-based, second counter screen | shares compounds with TRPC6 inhibitor | parental HEK293 membrane potential dye fluorescence; maximal acetylcholine challenge after compound addition | signal change vs control, % at 10 µM | actives 31% (n = 920);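 active = membrane potential signal moving either way by over 3 SD of the maximum-effect control, in both duplicate plates, meaning non-specific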
HEK293 MPD ctr-1 – membrane potential modulation in parental HEK293, confirmation, counter-screen for TRPC6 inhibitor project, cell-based | membrane potential signal change, % at 10 µM | parental HEK293 membrane potential dye fluorescence | actives 60% (n = 920) | shares compounds with TRPC6 inhibitor;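 active = membrane potential signal shifting up or down by more than 3 SD of buffer-only wells, on both duplicate plates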
HEK293 MPD ctr-2 – parental HEK293 membrane potential modulation, confirmation, counter-screen for TRPC6 modulator project, cell-based; shares compounds with TRPC6 inhibitor; membrane potential dye fluorescence; membrane potential signal change, % at 10 µM; actives 51% (n = 2,400); AID 488924, 2010;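 active = membrane potential signal moves up or down beyond 5 SD from buffer-only wells, on both duplicate plates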
HEK293 MPD ctr 2-2 – second check of TRPC6 modulator effects in parental HEK293 cells; shares compounds with TRPC6 inhibitor; membrane potential dye fluorescence; after compound, maximal acetylcholine stimulation; inhibition, % at 10 µM; actives 14% (n = 2,400); AID 488926;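 active = membrane potential signal drops by more than 5 SD from the mean control signal, in both duplicate plates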;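 also: plate controls were acetylcholine ECmax control wells for no effect and buffer only wells for full effect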
TRPC4/MOR mod – TRPC4 modulation by TRPC6 hit compounds, confirmation, selectivity assay for TRPC6 modulator project, cell-based, HEK293 TRPC4/mu-opioid, membrane potential dye, mouse | shares compounds with TRPC6 inhibitor | membrane potential fluorescence | percent change from control (negative = decrease, positive = increase), % at 10 µM | actives 69% (n = 2,400) | AID 488927, 2010;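 active = membrane potential signal moved up or down beyond 5 SD of buffer control wells, in both duplicate plates, actives on both sides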;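 also: plate controls were assay buffer wells for no effect and DAMGO maximal-effect wells for full effect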
TRPC4 ctr inh 2 – mouse TRPC4 off-target activity of TRPC6 modulators, second screen | HEK293 TRPC4/mu-opioid, membrane potential dye fluorescence; stimulated with maximal-effect DAMGO | inhibition, % at 10 µM | actives 55% (n = 2,400) | shares compounds with TRPC6 inhibitor;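 active = drop in membrane potential signal beyond 5 SD of the control wells in both duplicate plates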;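 also: TRPC4 counter screen for TRPC6 hits run under conditions tuned for TRPC6 not TRPC4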
TRPC6 block conf – mouse TRPC6 channel inhibitors, confirmation, HEK293 cells, membrane potential dye, duplicate. ACh-evoked depolarization. inhibition, % at 10 µM. AID 488960, 2010. shares compounds with TRPC6 inhibitor. actives 43% (n = 3,300);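 active = fluorescence ratio falls more than 5 SD below the full-stimulation control mean, in both duplicate runs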;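 also: integrated fluorescence ratio of peak minus minimum over baseline after agonist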
TRPC6 act conf – mouse TRPC6 channel activators, confirmation, HEK293 cells, membrane potential dye, duplicate | HEK293-TRPC6 membrane potential dye fluorescence, FDSS | shares compounds with TRPC6 inhibitor | activation, % at 10 µM | actives 11% (n = 2,800);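 active = ratio signal rise beyond 5 SD above unstimulated control wells' mean, seen in both duplicate runs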;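 also: plate controls were buffer EC0 wells for no effect and acetylcholine ECmax response for full effect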
* marks the source's active call; other numbers are inactive results. This is a sample that favours compounds with a hit; in the whole collection about 2.3% have one here.

Screening CCN(CC)CCNC(=O)c1[nH]c2ccc(OCc3ccccc3)cc2c1C returned TRPC6 act inactive, TRPC4 PAM inactive, TRPC6 inhibitor -7.5*, TRPC4 agonist inactive, TRPC4 inh inactive, HEK293 MPD ctr-2 inactive, HEK293 MPD ctr 2-2 inactive, TRPC4/MOR mod inactive, TRPC4 ctr inh 2 38%* and TRPC6 block conf 55%*.
Screening Cc1c(CCOC(=O)c2ccc([N+](=O)[O-])cc2)sc[n+]1CC(=O)c1ccccc1 returned TRPC6 act inactive, TRPC4 PAM inactive, TRPC6 inhibitor -7.4*, TRPC4 agonist inactive, TRPC4 inh -6*, HEK293 MPD ctr-2 -262%*, HEK293 MPD ctr 2-2 inactive, TRPC4/MOR mod -40%*, TRPC4 ctr inh 2 36%*, TRPC6 block conf 40%* and TRPC6 act conf inactive.
For CCOC(=O)c1nc2cc3n(c(C)c-2c1C)C(C)C(C)=C3C (configuration not stated) the results were TRPC6 act inactive, TRPC4 PAM inactive, TRPC6 inhibitor -8.1*, TRPC4 agonist inactive, TRPC4 inh inactive, TRPC4 sel inh 2 70%*, TRPC4 spec 7.3%*, HEK293 MPD ctr 2-1 -192%*, HEK293 MPD ctr-1 inactive, TRPC6 block conf inactive and TRPC6 act conf inactive.
Screening NCCCCCc1nnc(SCc2ccc(Cl)c(Cl)c2)o1 returned TRPC6 act inactive, TRPC4 PAM inactive, TRPC6 inhibitor -6.2*, TRPC4 agonist inactive, TRPC4 inh inactive, HEK293 MPD ctr-2 inactive, HEK293 MPD ctr 2-2 inactive, TRPC4/MOR mod inactive, TRPC4 ctr inh 2 66%*, TRPC6 block conf 60%* and TRPC6 act conf inactive.
For CCCCN(CC)CCCNC(=O)c1cc2c(=O)[nH]c3ccccc3c2s1 the results were TRPC6 act inactive, TRPC4 PAM inactive, TRPC6 inhibitor inactive, TRPC4 agonist inactive and TRPC4 inh inactive.
For O=C(c1cccc(-c2ccccc2)c1)N1CC[C@@H](N2CCC(O)CC2)[C@H](O)C1 the results were TRPC6 act inactive, TRPC4 PAM inactive, TRPC6 inhibitor inactive, TRPC4 agonist inactive and TRPC4 inh inactive.
For O=C(CC1C(=O)NCCN1Cc1cccc(Oc2ccccc2)c1)NCCc1cscn1 (configuration not stated) the results were TRPC6 act inactive, TRPC4 PAM inactive, TRPC6 inhibitor inactive, TRPC4 agonist inactive and TRPC4 inh inactive.
CC(C)CCn1c(O)c(N=NC(=O)c2ccco2)c2ccccc21 was read as TRPC6 act inactive, TRPC4 PAM inactive, TRPC6 inhibitor inactive, TRPC4 agonist inactive and TRPC4 inh inactive.
For COc1ccc2c(c1OC)C(=O)OC2C1c2c(cc3c(c2OC)OCO3)CCN1C (configuration not stated) the results were TRPC6 act inactive, TRPC4 PAM inactive, TRPC6 inhibitor inactive, TRPC4 agonist inactive and TRPC4 inh inactive.
For CN1CCN(CCCN(Cc2cccs2)C(=S)Nc2ccc(Cl)cc2)CC1 the results were TRPC6 act inactive, TRPC4 PAM inactive, TRPC6 inhibitor inactive, TRPC4 agonist inactive and TRPC4 inh inactive.
`CC(=O)O[C@@H]1[C@@H](OC(C)=O)[C@H](n2ccc3cc([N+](=O)[O-])ccc32)OC[C@@H]1OC(C)=O` gave TRPC6 act inactive, TRPC4 PAM inactive, TRPC6 inhibitor inactive, TRPC4 agonist inactive and TRPC4 inh inactive.
Cc1cc(N2CCN(C)CC2)nc2ccc(NC(=S)NC3CC3)cc12 was read as TRPC6 act inactive, TRPC4 PAM inactive, TRPC6 inhibitor inactive, TRPC4 agonist inactive and TRPC4 inh inactive.
For Cc1ccccc1Cn1ccc(NC(=O)c2cnn3cccnc23)n1 the results were TRPC6 act inactive, TRPC4 PAM inactive, TRPC6 inhibitor inactive, TRPC4 agonist inactive and TRPC4 inh inactive.
